Reference: article PMC12709667 (Journal of Clinical Pharmacology, 2025)

Key:
OATP1B3 = biological target: T1, OATP1B3 (Homo sapiens, UniProt Q9NPD5); experiment: Transporter substrate assessment; format: in vitro ADME
T1 sequence (Q9NPD5 1-702): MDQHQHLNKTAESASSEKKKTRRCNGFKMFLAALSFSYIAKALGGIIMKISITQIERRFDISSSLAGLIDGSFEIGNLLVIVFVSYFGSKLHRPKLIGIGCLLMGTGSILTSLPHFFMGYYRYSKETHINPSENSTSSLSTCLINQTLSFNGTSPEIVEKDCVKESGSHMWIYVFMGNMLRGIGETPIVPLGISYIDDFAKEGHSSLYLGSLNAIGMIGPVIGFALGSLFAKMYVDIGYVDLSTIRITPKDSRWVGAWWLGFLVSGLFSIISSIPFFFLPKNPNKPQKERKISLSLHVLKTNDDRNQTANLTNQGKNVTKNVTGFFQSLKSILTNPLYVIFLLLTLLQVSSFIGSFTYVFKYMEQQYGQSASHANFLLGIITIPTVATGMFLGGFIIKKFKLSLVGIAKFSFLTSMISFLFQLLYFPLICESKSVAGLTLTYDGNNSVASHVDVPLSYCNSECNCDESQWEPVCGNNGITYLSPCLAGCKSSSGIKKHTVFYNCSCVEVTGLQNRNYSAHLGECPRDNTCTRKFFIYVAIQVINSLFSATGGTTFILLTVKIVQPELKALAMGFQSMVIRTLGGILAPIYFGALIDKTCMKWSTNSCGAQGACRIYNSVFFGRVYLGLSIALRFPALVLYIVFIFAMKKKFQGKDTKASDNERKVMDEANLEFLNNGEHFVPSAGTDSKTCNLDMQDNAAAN

28-day toxicology study = format: in vivo, monkey; conditions: monkeys
[1] = Animal and human ADME studies, summary of excretion; format: in vivo; conditions: animal and human ADME studies (Abstract)
CYP1A2 = biological target: T2, CYP1A2 (Homo sapiens, UniProt P05177); format: in vitro ADME
T2 sequence (P05177 1-516): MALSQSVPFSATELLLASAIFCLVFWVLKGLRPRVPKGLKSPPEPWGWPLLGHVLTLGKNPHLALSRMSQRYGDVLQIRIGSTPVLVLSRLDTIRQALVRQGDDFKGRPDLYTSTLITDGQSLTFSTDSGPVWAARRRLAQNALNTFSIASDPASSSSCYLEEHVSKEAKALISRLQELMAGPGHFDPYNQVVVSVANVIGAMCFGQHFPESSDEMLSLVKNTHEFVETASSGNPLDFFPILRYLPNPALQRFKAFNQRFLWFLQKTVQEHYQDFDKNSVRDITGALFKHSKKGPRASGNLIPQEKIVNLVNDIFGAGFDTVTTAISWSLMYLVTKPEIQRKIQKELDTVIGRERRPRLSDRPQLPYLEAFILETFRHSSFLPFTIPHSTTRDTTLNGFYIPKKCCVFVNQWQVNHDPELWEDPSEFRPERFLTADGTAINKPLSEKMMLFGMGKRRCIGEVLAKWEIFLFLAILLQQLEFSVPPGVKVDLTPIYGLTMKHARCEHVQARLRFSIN

CYP2C9 = CYP2C9 (Homo sapiens, UniProt P11712); experiment: Cytochrome P450 inhibition; format: in vitro ADME
UGT1A3 = biological target: T3, UGT1A3 (Homo sapiens, UniProt P35503); experiment: Phase 2 enzyme substrate assessment; format: in vitro ADME
T3 sequence (P35503 29-534): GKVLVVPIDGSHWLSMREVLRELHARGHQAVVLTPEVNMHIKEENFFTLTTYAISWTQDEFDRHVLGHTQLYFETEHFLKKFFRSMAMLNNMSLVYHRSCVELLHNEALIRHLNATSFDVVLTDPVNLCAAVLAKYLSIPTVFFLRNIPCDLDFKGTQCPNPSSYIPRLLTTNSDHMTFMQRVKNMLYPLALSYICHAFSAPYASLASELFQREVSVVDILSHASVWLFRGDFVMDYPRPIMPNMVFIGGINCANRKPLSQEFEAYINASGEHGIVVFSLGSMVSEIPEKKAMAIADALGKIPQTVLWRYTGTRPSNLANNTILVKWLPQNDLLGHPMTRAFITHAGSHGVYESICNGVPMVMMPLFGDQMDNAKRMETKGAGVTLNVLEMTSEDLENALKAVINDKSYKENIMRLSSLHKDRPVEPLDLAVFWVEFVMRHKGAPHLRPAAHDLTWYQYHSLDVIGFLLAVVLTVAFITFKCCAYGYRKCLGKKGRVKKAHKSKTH

BCRP [2] = biological target: T4, BCRP (Homo sapiens, UniProt Q9UNQ0); experiment: Transporter substrate assessment; format: in vitro ADME
T4 sequence (Q9UNQ0 1-655): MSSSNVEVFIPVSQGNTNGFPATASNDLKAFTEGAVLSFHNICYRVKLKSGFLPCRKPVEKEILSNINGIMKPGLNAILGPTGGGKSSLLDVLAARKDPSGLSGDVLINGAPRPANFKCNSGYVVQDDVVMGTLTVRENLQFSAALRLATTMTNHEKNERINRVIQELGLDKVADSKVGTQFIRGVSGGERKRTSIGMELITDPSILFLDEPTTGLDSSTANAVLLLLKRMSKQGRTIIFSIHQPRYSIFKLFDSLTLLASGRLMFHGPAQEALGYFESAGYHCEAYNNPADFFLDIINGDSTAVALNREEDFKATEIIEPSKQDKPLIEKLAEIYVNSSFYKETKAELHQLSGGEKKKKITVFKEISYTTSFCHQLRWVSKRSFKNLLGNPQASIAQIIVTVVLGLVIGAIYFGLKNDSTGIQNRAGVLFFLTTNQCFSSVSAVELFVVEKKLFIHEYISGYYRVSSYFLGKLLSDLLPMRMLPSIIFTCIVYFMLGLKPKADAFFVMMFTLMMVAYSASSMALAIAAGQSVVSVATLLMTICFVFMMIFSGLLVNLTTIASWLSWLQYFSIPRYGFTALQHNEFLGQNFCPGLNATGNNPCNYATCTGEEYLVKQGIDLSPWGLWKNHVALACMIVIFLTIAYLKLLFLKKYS

BCRP [3] = biological target: T4, BCRP; experiment: ABC transporter inhibition, inside-out vesicles; format: in vitro ADME
Method in brief: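 Inhibition of human BCRP transport was measured in inside-out membrane vesicles prepared from cells overexpressing the human ABC transporter.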

Chain of CYP2C9 (P11712 whole entry): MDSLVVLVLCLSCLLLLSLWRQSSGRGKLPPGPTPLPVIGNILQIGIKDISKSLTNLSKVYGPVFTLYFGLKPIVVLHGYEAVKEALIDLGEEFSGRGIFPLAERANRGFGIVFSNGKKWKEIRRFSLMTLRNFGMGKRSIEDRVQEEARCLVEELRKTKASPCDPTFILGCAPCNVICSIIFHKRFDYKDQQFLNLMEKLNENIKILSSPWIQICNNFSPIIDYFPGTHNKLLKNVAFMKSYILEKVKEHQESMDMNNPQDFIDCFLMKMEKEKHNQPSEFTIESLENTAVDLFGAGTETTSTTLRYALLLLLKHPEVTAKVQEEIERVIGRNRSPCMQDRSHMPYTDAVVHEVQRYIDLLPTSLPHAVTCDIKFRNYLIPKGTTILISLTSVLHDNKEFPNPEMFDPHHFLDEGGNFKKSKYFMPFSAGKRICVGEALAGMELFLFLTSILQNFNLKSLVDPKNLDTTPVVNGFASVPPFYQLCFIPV

O=c1[nH]c(=O)c(Cc2cccc(C(F)(F)F)c2)c([C@H]2CC[C@H](c3ccccc3)CC2)[nH]1 [miricorilant]
Substrate of OATP1B3 (OATP1B3): not a substrate | adverse effects in 28‐day toxicology study (28-day toxicology study): No adverse effects | total radioactivity recovered in urine [1]: < 5% | inhibition of CYP1A2 (CYP1A2): No inhibition | IC50 (CYP2C9): 7.7 µM | time dependence of CYP2C9 inhibition (CYP2C9): not time dependent | Substrate of UGT1A3 (UGT1A3): not a substrate | Substrate of BCRP (BCRP [2]): not a substrate | IC50 (BCRP [3]): 0.48 µM
